Tests used:
[1] = tested on: Kidney; experiment: Biodistribution in kidney of Sprague-Dawley rat at 17 MBq, iv after 15 mins by dissection method; assay type: ADME, organism-based; conditions: in vivo, 0.25 h
How it was run: (§1)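 The [18F]ligand was given to rats as a saline solution (average 17 MBq, about 0.11 nmol) via the tail vein. Three rats per time point were killed by cervical dislocation at 5, 15 and 30 min. Dissected tissues were gamma-counted with decay correction, and results are expressed as % injected dose per gram of wet tissue.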

[2] = tested on: Kidney; experiment: Biodistribution in kidney of Sprague-Dawley rat at 17 MBq, iv after 5 mins by dissection method; assay type: ADME, organism-based; conditions: in vivo; how it was run: as §1
[3] = tested on: Cerebral cortex; experiment: Biodistribution in cerebral cortex of Sprague-Dawley rat at 17 MBq, iv after 15 mins by dissection method; assay type: ADME, organism-based; conditions: in vivo, 0.25 h; how it was run: as §1
[4] = tested on: Heart; experiment: Biodistribution in heart of Sprague-Dawley rat at 17 MBq, iv after 5 mins by dissection method; assay type: ADME, organism-based; conditions: in vivo; how it was run: as §1
[5] = tested on: Pancreas; experiment: Biodistribution in pancreas of Sprague-Dawley rat at 17 MBq, iv after 15 mins by dissection method; assay type: ADME, organism-based; conditions: in vivo, 0.25 h
How it was run: (§2)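 [¹⁸F]7a in saline (average 17 MBq/200 µL, 0.11 nmol) was given by tail vein. Rats were killed by cervical dislocation at 5, 15 or 30 min, with three rats per time point. Tissue radioactivity was measured by gamma counting, decay-corrected and expressed as %ID per gram of wet tissue.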

[6] = tested on: Striatum; experiment: Biodistribution in striatum of Sprague-Dawley rat at 17 MBq, iv after 5 mins by dissection method; assay type: ADME, organism-based; conditions: in vivo; how it was run: as §2
[7] = tested on: Cerebellum (Mus musculus); experiment: Metabolic stability in cerebellum of mouse assessed as reduction of parent compound level at 3.7 MBq, iv after 15 mins by HPLC analysis; set-up: scale not given: the % may be the effect or the level left; conditions: in vivo, 0.25 h
[8] = tested on: Bone; experiment: Biodistribution in bone of Sprague-Dawley rat at 17 MBq, iv after 5 mins by dissection method; assay type: ADME, organism-based, Bone element; conditions: in vivo; how it was run: as §1
[9] = tested on: Lung; experiment: Biodistribution in lung of Sprague-Dawley rat at 17 MBq, iv after 15 mins by dissection method; assay type: ADME, organism-based; conditions: in vivo, 0.25 h; how it was run: as §2
[10] = Biodistribution in olfactory bulb of Sprague-Dawley rat at 17 MBq, iv after 30 mins by dissection method; assay type: ADME, organism-based; conditions: in vivo, 0.5 h; how it was run: as §2
[11] = tested on: Thalamus; experiment: Biodistribution in thalamus of Sprague-Dawley rat at 17 MBq, iv after 30 mins by dissection method; assay type: ADME, organism-based; conditions: in vivo, 0.5 h; how it was run: as §2
[12] = tested on: Cerebral cortex; experiment: Biodistribution in cerebral cortex of Sprague-Dawley rat at 17 MBq, iv after 5 mins by dissection method; assay type: ADME, organism-based; conditions: in vivo; how it was run: as §1
[13] = Biodistribution in small intestine of Sprague-Dawley rat at 17 MBq, iv after 30 mins by dissection method; assay type: ADME, organism-based; conditions: in vivo, 0.5 h; how it was run: as §2
[14] = tested on: Pancreas; experiment: Biodistribution in pancreas of Sprague-Dawley rat at 17 MBq, iv after 30 mins by dissection method; assay type: ADME, organism-based; conditions: in vivo, 0.5 h; how it was run: as §2
[15] = tested on: Muscle tissue; experiment: Biodistribution in muscle of Sprague-Dawley rat at 17 MBq, iv after 15 mins by dissection method; assay type: ADME, organism-based; conditions: in vivo, 0.25 h; how it was run: as §2
[16] = tested on: Cerebellum; experiment: Biodistribution in cerebellum of Sprague-Dawley rat at 17 MBq, iv after 30 mins by dissection method; assay type: ADME, organism-based; conditions: in vivo, 0.5 h; how it was run: as §1
[17] = tested on: Spleen; experiment: Biodistribution in spleen of Sprague-Dawley rat at 17 MBq, iv after 30 mins by dissection method; assay type: ADME, organism-based; conditions: in vivo, 0.5 h; how it was run: as §2
[18] = tested on: Hippocampus; experiment: Biodistribution in hippocampus of Sprague-Dawley rat at 17 MBq, iv after 30 mins by dissection method; assay type: ADME, organism-based; conditions: in vivo, 0.5 h; how it was run: as §1
[19] = Biodistribution in whole brain of Sprague-Dawley rat at 17 MBq, iv after 5 mins by dissection method; assay type: ADME, organism-based; conditions: in vivo; how it was run: as §2
[20] = tested on: Blood; experiment: Biodistribution in blood of Sprague-Dawley rat at 17 MBq, iv after 30 mins by dissection method; assay type: ADME, organism-based; conditions: in vivo, 0.5 h; how it was run: as §1
[21] = tested on: Blood; experiment: Biodistribution in blood of Sprague-Dawley rat at 17 MBq, iv after 5 mins by dissection method; assay type: ADME, organism-based; conditions: in vivo; how it was run: as §1
[22] = Biodistribution in small intestine of Sprague-Dawley rat at 17 MBq, iv after 15 mins by dissection method; assay type: ADME, organism-based; conditions: in vivo, 0.25 h; how it was run: as §2
[23] = Biodistribution in whole brain of Sprague-Dawley rat at 17 MBq, iv after 15 mins by dissection method; assay type: ADME, organism-based; conditions: in vivo, 0.25 h; how it was run: as §2
[24] = tested on: Striatum; experiment: Biodistribution in striatum of Sprague-Dawley rat at 17 MBq, iv after 30 mins by dissection method; assay type: ADME, organism-based; conditions: in vivo, 0.5 h; how it was run: as §2
[25] = tested on: Lung; experiment: Biodistribution in lung of Sprague-Dawley rat at 17 MBq, iv after 5 mins by dissection method; assay type: ADME, organism-based; conditions: in vivo; how it was run: as §2
[26] = Biodistribution in olfactory bulb of Sprague-Dawley rat at 17 MBq, iv after 15 mins by dissection method; assay type: ADME, organism-based; conditions: in vivo, 0.25 h; how it was run: as §2
[27] = tested on: Thalamus; experiment: Biodistribution in thalamus of Sprague-Dawley rat at 17 MBq, iv after 15 mins by dissection method; assay type: ADME, organism-based; conditions: in vivo, 0.25 h; how it was run: as §2
[28] = Metabolic stability in plasma of ddy mouse assessed as reduction of parent compound level at 3.7 MBq, iv after 15 mins by HPLC analysis; set-up: scale not given: the % may be the effect or the level left; conditions: 0.25 h

Drug uptake [1]: 0.57 % ID/g
Drug uptake [2]: 0.76 % ID/g
Drug uptake [3]: 0.2 % ID/g
Drug uptake [4]: 0.47 % ID/g
Drug uptake [5]: 0.34 % ID/g
Drug uptake [6]: 0.54 % ID/g
Stability [7]: 91%
Drug uptake [8]: 0.22 % ID/g
Drug uptake [9]: 0.31 % ID/g
Drug uptake [10]: 0.1 % ID/g
Drug uptake [11]: 0.1 % ID/g
Drug uptake [12]: 0.44 % ID/g
Drug uptake [13]: 1.74 % ID/g
Drug uptake [14]: 0.21 % ID/g
Drug uptake [15]: 0.14 % ID/g
Drug uptake [16]: 0.2 % ID/g
Drug uptake [17]: 0.16 % ID/g
Drug uptake [18]: 0.09 % ID/g
Drug uptake [19]: 0.52 % ID/g
Drug uptake [20]: 0.15 % ID/g
Drug uptake [21]: 0.38 % ID/g
Drug uptake [22]: 4.64 % ID/g
Drug uptake [23]: 0.23 % ID/g
Drug uptake [24]: 0.11 % ID/g
Drug uptake [25]: 0.5 % ID/g
Drug uptake [26]: 0.24 % ID/g
Drug uptake [27]: 0.29 % ID/g
Stability [28]: 23%
SMILES: Cc1c(-c2ccc3ncccc3c2)nnn1-c1cccnc1[18F]

From ChEMBL document CHEMBL1641444, “Synthesis and evaluation of 6-[1-(2-[(18)F]fluoro-3-pyridyl)-5-methyl-1H-1,2,3-triazol-4-yl]quinoline for positron emission tomography imaging of the metabotropic glutamate receptor type 1 in brain” (Bioorg Med Chem, 2011)
